Calls of active or inactive are those of the source. The calls are words filed in the database; no cut-off is given here.
Experiments:
[1] = system: U-87MG ATCC; assay: Induction of apoptosis in human U87 cells assessed as cell shrinkage at 1 uM after 48 hrs by DAPI staining; assay type: functional, cell-based
[2] = system: T98G; assay: Induction of apoptosis in human T98G cells assessed as irregularities in cellular shape at 1 uM after 48 hrs by DAPI staining; assay type: functional, cell-based
[3] = system: U-87MG ATCC; assay: Induction of apoptosis in human U87 cells assessed as membrane blebbing at 1 uM after 48 hrs by DAPI staining; assay type: functional, cell-based
[4] = system: U-87MG ATCC; assay: Induction of apoptosis in human U87 cells assessed as appearance of autophagolysosomes at 1 uM after 48 hrs by acridine orange/ethidium bromide staining-based microscopy; assay type: functional, cell-based
Outline: (§1)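 After 48 h at 1 μM, cells were incubated for 15 min in serum-free medium containing 1 μg mL⁻¹ acridine orange and 1 μg mL⁻¹ ethidium bromide. The medium was removed and cells imaged by inverted fluorescence microscopy (530–650 nm). Green/orange nuclear patterns and acidic cytoplasmic vacuoles were scored.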

[5] = system: T98G; assay: Induction of apoptosis in human T98G cells assessed as membrane blebbing at 1 uM after 48 hrs […]; assay type: functional, cell-based
[6] = (§2) Cytotoxicity against human U87 cells expressing wild-type p53 after 48 hrs by MTT assay; assay type: functional, cell-based, U-87MG ATCC; details: U-87 MG, read-out: IC50
Outline: (§3)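 MTT assay. Cells were grown in DMEM with 10% FBS and penicillin/streptomycin at 37 °C under 5% CO2, seeded at 1–2×10^3 cells/well and treated 12 h later with 1×10^-12 to 1×10^-5 M ([…] from DMSO stock, final DMSO <0.5%) for 48 h. MTT was added at 0.5 mg mL⁻¹, formazan dissolved in DMSO and read at 570 nm. IC50 is the concentration giving 50% cytotoxicity. Quadruplicates, ≥3 independent experiments.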

[7] = system: U-87MG ATCC; assay: as §2; assay type: functional, cell-based; outline: as §3
[8] = system: MCF7; assay: Cytotoxicity against human MCF7 cells after 48 hrs by MTT assay; assay type: functional, cell-based; details: for IC50: MCF7, 48 h, read-out: IC50; outline: as §3
[9] = system: U-87MG ATCC; assay: Induction of apoptosis in human U87 cells assessed as chromatin condensation at 1 uM after 48 hrs by DAPI staining; assay type: functional, cell-based
Outline: (§4)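 Cells were treated at 1 μM for 48 h, washed in PBS and fixed in 70% methanol for 30 min at room temperature. They were stained with 0.4 μg mL⁻¹ DAPI for 1 h in the dark, and nuclear condensation and fragmentation were scored by fluorescence microscopy (385–410 nm).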

[10] = system: MCF7; assay: Induction of apoptosis in human MCF7 cells assessed as chromatin condensation at 1 uM after 48 hrs by DAPI staining; assay type: functional, cell-based; outline: as §4
[11] = system: MCF7; assay: Induction of apoptosis in human MCF7 cells assessed as chromatin condensation at 1 uM after 48 hrs by acridine orange/ethidium bromide staining-based microscopy; assay type: functional, cell-based; outline: as §1
[12] = system: T98G; assay: Induction of apoptosis in human T98G cells assessed as cell shrinkage at 1 uM after 48 hrs by DAPI staining; assay type: functional, cell-based
[13] = system: MCF7; assay: Induction of apoptosis in human MCF7 cells assessed as membrane blebbing at 1 uM after 48 hrs by DAPI staining; assay type: functional, cell-based
[14] = system: MCF7; assay: Induction of apoptosis in human MCF7 cells assessed as DNA fragmentation at 1 uM after 48 hrs by DAPI staining; assay type: functional, cell-based; outline: as §4
[15] = system: U-87MG ATCC; assay: Induction of apoptosis in human U87 cells assessed as irregularities in cellular shape at 1 uM after 48 hrs by DAPI staining; assay type: functional, cell-based
[16] = system: MCF7; assay: Induction of apoptosis in human MCF7 cells assessed as cell shrinkage at 1 uM after 48 hrs by DAPI staining; assay type: functional, cell-based
[17] = system: U-87MG ATCC; assay: Induction of apoptosis in human U87 cells assessed as chromatin condensation at 1 uM after 48 hrs by acridine orange/ethidium bromide staining-based microscopy; assay type: functional, cell-based; outline: as §1
[18] = system: T98G; assay: Induction of apoptosis in human T98G cells assessed as DNA fragmentation at 1 uM after 48 hrs by DAPI staining; assay type: functional, cell-based; outline: as §4
[19] = system: T98G; assay: Induction of apoptosis in human T98G cells assessed as chromatin condensation at 1 uM after 48 hrs by DAPI staining; assay type: functional, cell-based; outline: as §4
[20] = system: T98G; assay: Induction of apoptosis in human T98G cells assessed as appearance of autophagolysosomes at 1 uM after 48 hrs by acridine orange/ethidium bromide staining-based microscopy; assay type: functional, cell-based; outline: as §1
[21] = system: T98G; assay: Cytotoxicity against human T98G cells expressing mutant p53 after 48 hrs by MTT assay; assay type: functional, cell-based; details: for IC50: read-out: IC50; outline: as §3
[22] = system: U-87MG ATCC; assay: Induction of apoptosis in human U87 cells assessed as DNA fragmentation at 1 uM after 48 hrs by DAPI staining; assay type: functional, cell-based; outline: as §4
[23] = Haemolytic activity in human RBC after 1 hr by photometry; assay type: ADME, cell-based; details: Erythrocyte
Outline: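 Human EDTA blood was spun at 700xg for 10 min and the erythrocytes washed three times in cold PBS pH 7.4, then resuspended in it. Cells were incubated with varying compound concentrations for 1 h at 37 °C with shaking. After centrifugation, released haemoglobin was read at 540 nm to give the IC50. Mean ± SD, n = 4.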

[24] = system: MCF7; assay: Induction of apoptosis in human MCF7 cells assessed as irregularities in cellular shape at 1 uM after 48 hrs by DAPI staining; assay type: functional, cell-based
[25] = system: MCF7; assay: Induction of apoptosis in human MCF7 cells assessed as appearance of autophagolysosomes at 1 uM after 48 hrs by acridine orange/ethidium bromide staining-based microscopy; assay type: functional, cell-based; outline: as §1
[26] = system: T98G; assay: Induction of apoptosis in human T98G cells assessed as chromatin condensation at 1 uM after 48 hrs by acridine orange/ethidium bromide staining-based microscopy; assay type: functional, cell-based; outline: as §1

CC(=NNC(=S)Nc1cccc(Cl)c1)c1ccccn1 (mixture of isomers)
Activity [1]: Active
Activity [2]: Active
Activity [3]: Active
Activity [4]: Active
Activity [5]: Active
IC50 [6]: 31 nM
Activity [7]: Dose-dependent effect
Activity [8]: Dose-dependent effect
IC50 [8]: 24 nM
Activity [9]: Active
Activity [10]: Active
Activity [11]: Active
Activity [12]: Active
Activity [13]: Active
Activity [14]: Active
Activity [15]: Active
Activity [16]: Active
Activity [17]: Active
Activity [18]: Active
Activity [19]: Active
Activity [20]: Active
Activity [21]: Dose-dependent effect
IC50 [21]: 1 nM
Activity [22]: Active
IC50 [23]: > 10000 nM
Activity [24]: Active
Activity [25]: Active
Activity [26]: Active

CC(=NNC(=S)Nc1ccc(F)cc1)c1ccccn1 (mixture of isomers)
Activity [1]: Active
Activity [2]: Active
Activity [3]: Active
Activity [4]: Active
Activity [5]: Active
IC50 [6]: 10 nM
Activity [7]: Dose-dependent effect
Activity [8]: Dose-dependent effect
IC50 [8]: 1.2 nM
Activity [9]: Active
Activity [10]: Active
Activity [11]: Active
Activity [12]: Active
Activity [13]: Active
Activity [14]: Active
Activity [15]: Active
Activity [16]: Active
Activity [17]: Active
Activity [18]: Active
Activity [19]: Active
Activity [20]: Active
Activity [21]: Dose-dependent effect
IC50 [21]: 17 nM
Activity [22]: Active
IC50 [23]: > 10000 nM
Activity [24]: Active
Activity [25]: Active
Activity [26]: Active

CC(=NNC(=S)Nc1ccccc1I)c1ccccn1 (mixture of isomers)
Activity [1]: Active
Activity [2]: Active
Activity [3]: Active
Activity [4]: Active
Activity [5]: Active
IC50 [6]: 6.1 nM
Activity [7]: Dose-dependent effect
Activity [8]: Dose-dependent effect
IC50 [8]: 4.1 nM
Activity [9]: Active
Activity [10]: Active
Activity [11]: Active
Activity [12]: Active
Activity [13]: Active
Activity [14]: Active
Activity [15]: Active
Activity [16]: Active
Activity [17]: Active
Activity [18]: Active
Activity [19]: Active
Activity [20]: Active
Activity [21]: Dose-dependent effect
IC50 [21]: 8.1 nM
Activity [22]: Active
IC50 [23]: > 10000 nM
Activity [24]: Active
Activity [25]: Active
Activity [26]: Active

CC(=NNC(=S)Nc1cccc(I)c1)c1ccccn1 (mixture of isomers)
Activity [1]: Active
Activity [2]: Active
Activity [3]: Active
Activity [4]: Active
Activity [5]: Active
IC50 [6]: 84 nM
Activity [7]: Dose-dependent effect
Activity [8]: Dose-dependent effect
IC50 [8]: 45 nM
Activity [9]: Active
Activity [10]: Active
Activity [11]: Active
Activity [12]: Active
Activity [13]: Active
Activity [14]: Active
Activity [15]: Active
Activity [16]: Active
Activity [17]: Active
Activity [18]: Active
Activity [19]: Active
Activity [20]: Active
Activity [21]: Dose-dependent effect
IC50 [21]: 61 nM
Activity [22]: Active
IC50 [23]: > 10000 nM
Activity [24]: Active
Activity [25]: Active
Activity [26]: Active

CC(=NNC(=S)Nc1ccc(I)cc1)c1ccccn1 (mixture of isomers)
Activity [1]: Active
Activity [2]: Active
Activity [3]: Active
Activity [4]: Active
Activity [5]: Active
IC50 [6]: 59 nM
Activity [7]: Dose-dependent effect
Activity [8]: Dose-dependent effect
IC50 [8]: 6.6 nM
Activity [9]: Active
Activity [10]: Active
Activity [11]: Active
Activity [12]: Active
Activity [13]: Active
Activity [14]: Active
Activity [15]: Active
Activity [16]: Active
Activity [17]: Active
Activity [18]: Active
Activity [19]: Active
Activity [20]: Active
Activity [21]: Dose-dependent effect
IC50 [21]: 64 nM
Activity [22]: Active
IC50 [23]: > 10000 nM
Activity [24]: Active
Activity [25]: Active
Activity [26]: Active

CC(=NNC(=S)Nc1ccccc1[N+](=O)[O-])c1ccccn1 (mixture of isomers)
Activity [1]: Active
Activity [2]: Active
Activity [3]: Active
Activity [4]: Active
Activity [5]: Active
IC50 [6]: 4.3 nM
Activity [7]: Dose-dependent effect
Activity [8]: Dose-dependent effect
IC50 [8]: 5.7 nM
Activity [9]: Active
Activity [10]: Active
Activity [11]: Active
Activity [12]: Active
Activity [13]: Active
Activity [14]: Active
Activity [15]: Active
Activity [16]: Active
Activity [17]: Active
Activity [18]: Active
Activity [19]: Active
Activity [20]: Active
Activity [21]: Dose-dependent effect
IC50 [21]: 6.6 nM
Activity [22]: Active
IC50 [23]: > 10000 nM
Activity [24]: Active
Activity [25]: Active
Activity [26]: Active

CC(=NNC(S)=Nc1ccccc1Cl)c1ccccn1 (mixture of isomers)
Activity [1]: Active
Activity [2]: Active
Activity [3]: Active
Activity [4]: Active
Activity [5]: Active
IC50 [6]: 2.6 nM
Activity [7]: Dose-dependent effect
Activity [8]: Dose-dependent effect
IC50 [8]: 0.16 nM
Activity [9]: Active
Activity [10]: Active
Activity [11]: Active
Activity [12]: Active
Activity [13]: Active
Activity [14]: Active
Activity [15]: Active
Activity [16]: Active
Activity [17]: Active
Activity [18]: Active
Activity [19]: Active
Activity [20]: Active
Activity [21]: Dose-dependent effect
IC50 [21]: 1.1 nM
Activity [22]: Active
IC50 [23]: > 10000 nM
Activity [24]: Active
Activity [25]: Active
Activity [26]: Active

From ChEMBL document CHEMBL2034980, “N⁴-Phenyl-substituted 2-acetylpyridine thiosemicarbazones: cytotoxicity against human tumor cells, structure-activity relationship studies and investigation on the mechanism of action” (Bioorg Med Chem, 2012)
